Test results taken from paper PMC7717452 (Journal of Enzyme Inhibition and Medicinal Chemistry, 2020).
Like-named read-outs stand apart in the source and are kept apart here.

Columns and labels:
[1] = target: T1, LiTryS (Leishmania infantum trypanothione synthetase) (Leishmania infantum, UniProt A4I2Z3); assay: TryS activity end-point assay; type: biochemical; settings: for IC50: ± 2σ, ∼30 assumed for 50 ± 5% inhibition at 30 µM; for % TryS inhibition at 30 µM, LiTryS: NA = not active (enzyme activity > 95%)
T1 sequence (A4I2Z3 1-652): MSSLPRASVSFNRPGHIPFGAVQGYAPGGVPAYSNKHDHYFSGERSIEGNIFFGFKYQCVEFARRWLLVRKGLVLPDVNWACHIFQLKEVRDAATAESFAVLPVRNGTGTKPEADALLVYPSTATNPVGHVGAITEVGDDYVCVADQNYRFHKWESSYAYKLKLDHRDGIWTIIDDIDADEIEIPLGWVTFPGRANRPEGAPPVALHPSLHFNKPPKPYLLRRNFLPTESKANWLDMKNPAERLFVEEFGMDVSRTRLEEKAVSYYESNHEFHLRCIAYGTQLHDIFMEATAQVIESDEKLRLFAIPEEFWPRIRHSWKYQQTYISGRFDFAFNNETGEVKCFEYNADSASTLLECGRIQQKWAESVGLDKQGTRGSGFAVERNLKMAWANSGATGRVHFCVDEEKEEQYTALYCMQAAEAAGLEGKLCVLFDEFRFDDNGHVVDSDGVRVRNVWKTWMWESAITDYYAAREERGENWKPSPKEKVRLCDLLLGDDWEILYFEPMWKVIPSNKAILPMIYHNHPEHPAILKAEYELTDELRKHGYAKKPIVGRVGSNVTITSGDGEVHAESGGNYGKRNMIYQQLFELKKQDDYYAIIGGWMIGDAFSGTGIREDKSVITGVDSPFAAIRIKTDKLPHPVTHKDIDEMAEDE
How it was run: (§1)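 Recombinant TryS end-point assay in 100 mM HEPES pH 7.4 with 5 mM DTT, 10 mM MgSO4 and 0.5 mM EDTA. ATP was 150 µM and spermidine 2 mM. GSH was 0.25 mM for LiTryS, 0.05 mM for TbTryS and 0.57 mM for TcTryS. Enzyme started the reaction and BIOMOL Green stopped it after 15 min. A650 was read after 20 min at room temperature. Values were corrected with no-enzyme blanks and for compound interference with phosphate. At least quadruplicates; IC50 is given ± 2σn-1.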

[2] = tested on: L. braziliensis amastigotes; assay: Macrophage infection assay, L. braziliensis amastigotes; type: cell-based, Leishmania braziliensis; settings: 24 h; for activity at 10 µM: Leishmania braziliensis, Macrophage, read-out: % infection by L. braziliensis at 10 µM
How it was run: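 J774 macrophages were plated on coverslips at 1 × 10^5 cells/mL in DMEM with 1% FBS. They were infected with stationary-phase L. braziliensis promastigotes (MHOM/BR/01/BA788; 1:20) for 2 h at room temperature, then 22 h at 35 °C. After washing, cells got test compound (5 or 10 µM, or 10–0.01 µM) in 1% DMSO for 24 h at 37 °C and 5% CO2. Cells were EtOH-fixed and DAPI-stained, and 100–200 macrophages were imaged. % infected cells is relative to DMSO.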

[3] = tested on: Mouse macrophages from the cell line J774; assay: Cytotoxicity assay; type: cell-based; settings: 100 µM, 24 h, non-infected J774
How it was run: (§2)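 J774 mouse macrophages were grown in DMEM with 10% FBS and penicillin/streptomycin at 37 °C in humidified 5% CO2. Cells were seeded at 6 × 10^4 cells/mL and exposed the next day for 24 h to test compound at 100 to 0.001 µM (200 µM for one compound). The WST-1 signal was read at A450. % cytotoxicity was calculated against DMSO-treated and untreated cells, and CC50 is given ± σn–1.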

Cytotoxicity assay = type: cell-based, mouse; settings: mouse, J774 macrophages (ATCC TIB67), non-infected
How it was run: as §2

TbTryS = target: T2, TbTryS (Trypanosoma brucei brucei, UniProt Q8IEX1); assay: TryS activity end-point assay; type: biochemical; settings: IC50 value, TbTryS, ± 2σ; ~30 assumed for 50 ± 5% inhibition at 30 µM
T2 sequence (Q8IEX1 1-627): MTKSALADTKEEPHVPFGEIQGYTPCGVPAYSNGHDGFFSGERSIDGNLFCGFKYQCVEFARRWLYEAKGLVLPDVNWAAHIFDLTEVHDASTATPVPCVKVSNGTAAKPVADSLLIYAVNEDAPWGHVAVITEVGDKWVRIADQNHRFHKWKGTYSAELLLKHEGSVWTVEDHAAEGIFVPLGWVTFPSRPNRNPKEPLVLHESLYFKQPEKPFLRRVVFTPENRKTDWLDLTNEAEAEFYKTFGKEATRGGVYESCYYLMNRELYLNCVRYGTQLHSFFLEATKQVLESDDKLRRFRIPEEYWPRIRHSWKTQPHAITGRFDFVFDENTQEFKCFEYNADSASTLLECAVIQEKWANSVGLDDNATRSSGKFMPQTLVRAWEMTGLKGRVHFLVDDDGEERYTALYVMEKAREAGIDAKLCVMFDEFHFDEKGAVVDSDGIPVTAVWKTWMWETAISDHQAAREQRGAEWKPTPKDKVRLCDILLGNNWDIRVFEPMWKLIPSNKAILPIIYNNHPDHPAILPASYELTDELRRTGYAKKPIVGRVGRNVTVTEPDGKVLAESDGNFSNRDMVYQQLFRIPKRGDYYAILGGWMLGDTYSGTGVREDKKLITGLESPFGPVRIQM
How it was run: as §1

TcTryS = target: T3, TcTryS (Trypanosoma cruzi, UniProt Q9GT49); assay: TryS activity end-point assay; type: biochemical; settings: IC50 value, TcTryS, ± 2σ; ~30 assumed for 50 ± 5% inhibition at 30 µM
T3 sequence (Q9GT49 1-647): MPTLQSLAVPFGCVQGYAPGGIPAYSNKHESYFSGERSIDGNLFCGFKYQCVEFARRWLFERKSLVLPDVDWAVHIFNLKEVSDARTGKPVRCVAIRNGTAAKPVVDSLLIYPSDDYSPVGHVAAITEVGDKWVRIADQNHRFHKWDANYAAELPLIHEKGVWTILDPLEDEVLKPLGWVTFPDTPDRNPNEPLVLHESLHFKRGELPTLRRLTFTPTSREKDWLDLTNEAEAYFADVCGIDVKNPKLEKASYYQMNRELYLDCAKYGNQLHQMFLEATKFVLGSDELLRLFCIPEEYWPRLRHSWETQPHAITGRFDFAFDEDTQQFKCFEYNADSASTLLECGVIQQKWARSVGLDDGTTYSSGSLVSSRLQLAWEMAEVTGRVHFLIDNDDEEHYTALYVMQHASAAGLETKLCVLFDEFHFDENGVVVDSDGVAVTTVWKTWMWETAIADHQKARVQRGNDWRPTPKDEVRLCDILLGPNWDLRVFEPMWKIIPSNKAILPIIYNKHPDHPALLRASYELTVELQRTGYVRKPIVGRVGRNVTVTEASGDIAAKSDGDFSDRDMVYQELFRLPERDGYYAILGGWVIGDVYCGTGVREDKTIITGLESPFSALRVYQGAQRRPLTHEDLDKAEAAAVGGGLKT
How it was run: as §1

O=C1Cc2c([nH]c3ccc(Br)cc23)-c2ccc(Cl)cc2N1CCO [Compound 2] showed an IC50 ([1]; read-out: IC50 value, LiTryS) of roughly 30 µM.
With O=C(O)CN1C(=O)Cc2c([nH]c3ccc(Br)cc23)-c2ccc(Cl)cc21 [Compound 3] the “% TryS inhibition at 30 µM, LiTryS” value [1] was “inactive”.
With COC(=O)CN1C(=O)Cc2c([nH]c3ccc(Br)cc23)-c2ccc(Cl)cc21 [Compound 4] the IC50 ([1]; IC50 value, LiTryS) was 3 ± 0.7 µM.
For CCOC(=O)CN1C(=O)Cc2c([nH]c3ccc(Br)cc23)-c2ccc(Cl)cc21 [Compound 5], the “% TryS inhibition at 30 µM, LiTryS” value [1] was 36.2 ± 3.6%.
In the case of CC(C)(C)OC(=O)CN1C(=O)Cc2c([nH]c3ccc(Br)cc23)-c2ccc(Cl)cc21 [Compound 6], the “% infection by L. braziliensis at 10 µM” value ([2]; 10 µM, relative to infected non-treated macrophages) is reported as 89 ± 13%, the IC50 ([1]; read-out: IC50 value, LiTryS) is reported as 2.4 ± 0.3 µM and the “% cytotoxicity at 100 µM, macrophages” value [3] is reported as 64 ± 0%.
For NC(=O)CN1C(=O)Cc2c([nH]c3ccc(Br)cc23)-c2ccc(Cl)cc21 [Compound 7], the IC50 ([1]; IC50 value, LiTryS) was 5.1 ± 0.5 µM.
Molecule NNC(=O)CN1C(=O)Cc2c([nH]c3ccc(Br)cc23)-c2ccc(Cl)cc21 [Compound 8] has an IC50 ([1]; IC50 value, LiTryS) of 4 ± 0.5 µM.
Molecule CNC(=O)CN1C(=O)Cc2c([nH]c3ccc(Br)cc23)-c2ccc(Cl)cc21 [Compound 9] has an activity at 10 µM [2] of 107 ± 2%, an IC50 ([1]; IC50 value, LiTryS) of 0.8 ± 0.1 µM and a cytotoxicity at 24 h, 100 µM (Cytotoxicity assay) of 93 ± 4%.
With CN(C)C(=O)CN1C(=O)Cc2c([nH]c3ccc(Br)cc23)-c2ccc(Cl)cc21 [Compound 10] the “% infection by L. braziliensis at 5 µM” value ([2]; 5 µM, relative to infected non-treated macrophages) was 72 ± 4 at 5 µM %, the IC50 ([1]; IC50 value, LiTryS) was 0.5 µM and the cytotoxicity at 24 h, 100 µM (Cytotoxicity assay) was 21 ± 1%.
In the case of CCNC(=O)CN1C(=O)Cc2c([nH]c3ccc(Br)cc23)-c2ccc(Cl)cc21 [Compound 11], the IC50 ([1]; IC50 value, LiTryS) is reported as 1.5 ± 0.2 µM.
With CCN(CC)C(=O)CN1C(=O)Cc2c([nH]c3ccc(Br)cc23)-c2ccc(Cl)cc21 [Compound 12] the activity at 10 µM [2] was 82 ± 14%, the IC50 (TbTryS) was roughly 30 µM and the IC50 ([1]; IC50 value, LiTryS) was 0.5 ± 0.1 µM. The cytotoxicity at 24 h, 100 µM (Cytotoxicity assay) was 24 ± 8%.
O=C(CN1C(=O)Cc2c([nH]c3ccc(Br)cc23)-c2ccc(Cl)cc21)NCCO [Compound 13] gave an IC50 ([1]; IC50 value, LiTryS) of 2.3 ± 0.3 µM.
Molecule O=C(CN1C(=O)Cc2c([nH]c3ccc(Br)cc23)-c2ccc(Cl)cc21)NC(CO)(CO)CO [Compound 14] has an IC50 ([1]; IC50 value, LiTryS) of 5.2 ± 0.4 µM.
CC(C)(C)NC(=O)CN1C(=O)Cc2c([nH]c3ccc(Br)cc23)-c2ccc(Cl)cc21 [Compound 15] showed an activity at 10 µM [2] of 104 ± 1%, an IC50 ([1]; IC50 value, LiTryS) of 2.3 ± 0.4 µM and a cytotoxicity at 24 h, 100 µM (Cytotoxicity assay) of 48 ± 8%.
O=C(CN1C(=O)Cc2c([nH]c3ccc(Br)cc23)-c2ccc(Cl)cc21)Nc1nncs1 [Compound 16] gave an IC50 ([1]; IC50 value, LiTryS) of roughly 30 µM and an IC50 (TcTryS) of 30 µM.
